The record followed here is ChEMBL document CHEMBL1145271 (Bioorg Med Chem Lett, 2005).

The target of assay [1] is T1, Kappa-type opioid receptor (Homo sapiens, UniProt P41145). The assay can be described thus: Activation of human Opioid receptor kappa 1 expressed in chinese hamster ovary cells to enhance [35S]GTP-gamma-S, binding compared to U50,488H. It is filed as functional, cell-based. In a few lines:
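Agonist efficacy at human κ-opioid receptor, read as enhancement of [35S]GTPγS binding and expressed as % of the maximal response to U50,488H. Mean of at least three independent experiments, each run in duplicate.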
On the technique in general: GTPγS is a poorly hydrolysed GTP analogue; its binding reports G protein activation.

For assay [2], the target named is T1, Kappa-type opioid receptor. The assay can be described thus: Inhibition of [3H]diprenorphine binding to human Opioid receptor kappa 1 expressed in chinese hamster ovary cells. The assay is classed as cell-based, CHO. In a few lines:
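Ki from inhibition of [3H]diprenorphine binding to human κ-opioid receptor. Mean of at least three independent experiments, each run in duplicate.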

The target in assay [3] is T1, Kappa-type opioid receptor. Nature of the assay: Effective concentration for activation of human Opioid receptor kappa 1 expressed in chinese hamster ovary cells to enhance [35S]GTP-gamma-S, binding. The assay is classed as functional, cell-based. In a few lines: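 EC50 for human κ-opioid receptor activation, read as enhancement of [35S]GTPγS binding. Mean of at least three independent experiments, each run in duplicate.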

T1 sequence (P41145 whole entry): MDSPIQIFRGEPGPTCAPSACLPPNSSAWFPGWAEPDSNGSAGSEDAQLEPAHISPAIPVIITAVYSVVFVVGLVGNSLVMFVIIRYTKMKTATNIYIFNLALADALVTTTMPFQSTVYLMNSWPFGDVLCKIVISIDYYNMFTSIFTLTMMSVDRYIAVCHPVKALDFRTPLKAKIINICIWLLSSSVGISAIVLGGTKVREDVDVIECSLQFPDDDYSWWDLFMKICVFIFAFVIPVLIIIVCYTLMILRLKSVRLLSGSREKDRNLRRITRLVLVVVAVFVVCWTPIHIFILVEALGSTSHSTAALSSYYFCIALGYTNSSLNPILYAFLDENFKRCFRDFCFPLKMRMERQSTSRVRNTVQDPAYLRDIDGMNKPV

For the compound `COC(=O)[C@@H]1C[C@H](O)C(=O)[C@H]2[C@@]1(C)CC[C@H]1C(=O)O[C@H](c3ccoc3)C[C@]21C`, the Efficacy in assay [1] worked out at 98%.
Regarding `CCO[C@H]1C[C@@H](C(=O)OC)[C@]2(C)CC[C@H]3C(=O)O[C@H](c4ccoc4)C[C@]3(C)[C@H]2C1=O`, the Efficacy in assay [1] worked out at 103%.
A word on the Ki: it is a dissociation constant, usually derived from enzyme kinetics or from competition with a known ligand. Broadly, the EC50 is the concentration that produces a half-maximal response. Turning to `CCCO[C@H]1C[C@@H](C(=O)OC)[C@]2(C)CC[C@H]3C(=O)O[C@H](c4ccoc4)C[C@]3(C)[C@H]2C1=O` [SALVINORIN A PROPYL ETHER], the Efficacy in assay [1] is 100%. In addition, the Ki in assay [2] was 28.7 nM. The EC50 in assay [3] worked out at 67.4 nM.
In assay [2], `CCN[C@@H]1C[C@@H](C(=O)OC)[C@]2(C)CC[C@H]3C(=O)O[C@H](c4ccoc4)C[C@]3(C)[C@H]2C1=O` registered a Ki of 28.9 nM. Besides, in assay [3], the EC50 came to 68.9 nM.
For the compound `CNC(=O)O[C@H]1C[C@@H](C(=O)OC)[C@]2(C)CC[C@H]3C(=O)O[C@H](c4ccoc4)C[C@]3(C)[C@H]2C1=O`, the Efficacy in assay [1] was determined as 81%. This compound came in with a Ki in assay [2] of 83 nM. Moreover, the EC50 in assay [3] was found to be 201 nM.
`COC(=O)[C@@H]1C[C@H](OC)C(=O)[C@H]2[C@@]1(C)CC[C@H]1C(=O)O[C@H](c3ccoc3)C[C@]21C`: the Efficacy in assay [1] was determined as 98%. This compound also showed a Ki in assay [2] of 220 nM. In addition, the EC50 in assay [3] is 389 nM.
In turn, `CCNC(=O)O[C@H]1C[C@@H](C(=O)OC)[C@]2(C)CC[C@H]3C(=O)O[C@H](c4ccoc4)C[C@]3(C)[C@H]2C1=O` returned a Ki in assay [2] of 462 nM. In addition, in assay [3], the EC50 is above 1000 nM.
Turning to `C=CCO[C@H]1C[C@@H](C(=O)OC)[C@]2(C)CCC3C(=O)O[C@H](c4ccoc4)C[C@]3(C)[C@H]2C1=O` (stereo partly drawn), the Efficacy in assay [1] was determined as 106%. In addition, the affinity in assay [2], expressed as Ki, was 60.1 nM. The EC50 in assay [3] came to 145 nM.
In assay [2], `CCCCO[C@H]1C[C@@H](C(=O)OC)[C@]2(C)CCC3C(=O)O[C@H](c4ccoc4)C[C@]3(C)[C@H]2C1=O` (stereo partly drawn) registered a Ki of 35.8 nM. The EC50 in assay [3] was 104 nM.
In the case of `COC(=O)[C@@H]1C[C@H](OCc2ccccc2)C(=O)[C@H]2[C@@]1(C)CCC1C(=O)O[C@H](c3ccoc3)C[C@@]12C` (stereo partly drawn), the affinity in assay [2] corresponds to a Ki of 75.7 nM. For the same compound, the EC50 in assay [3] amounted to 161 nM.
Take `CCCC(=O)O[C@H]1C[C@@H](C(=O)OC)[C@]2(C)CC[C@H]3C(=O)O[C@H](c4ccoc4)C[C@]3(C)[C@H]2C1=O`: in assay [1], the Efficacy amounted to 97%. For the same compound, in assay [2], affinity was put at a Ki of 4.9 nM. Also, the EC50 in assay [3] turned out to be 9.9 nM.
Compound `COC(=O)[C@@H]1C[C@H](OC(=O)[C@H](C)N)C(=O)[C@H]2[C@@]1(C)CC[C@H]1C(=O)O[C@H](c3ccoc3)C[C@]21C` registered a Ki in assay [2] above 10000 nM.
As for `CCC(=O)O[C@H]1C[C@@H](C(=O)OC)[C@]2(C)CC[C@H]3C(=O)O[C@H](c4ccoc4)C[C@]3(C)[C@H]2C1=O`, in assay [1], the Efficacy is 94%. The compound also had a Ki in assay [2] of 7.2 nM. Also, the EC50 in assay [3] was determined as 20.4 nM.
Compound `CN[C@@H]1C[C@@H](C(=O)OC)[C@]2(C)CC[C@H]3C(=O)O[C@H](c4ccoc4)C[C@]3(C)[C@H]2C1=O` displayed a Ki in assay [2] above 10000 nM.
With `COC(=O)[C@@H]1C[C@H](OC(N)=O)C(=O)[C@H]2[C@@]1(C)CC[C@H]1C(=O)O[C@H](c3ccoc3)C[C@]21C`, the Efficacy in assay [1] is 99%. In assay [2], this compound showed a Ki of 3.2 nM. Further, the concentration giving a half-maximal response (EC50) in assay [3] is 6.2 nM.
Consider `COC(=O)[C@@H]1C[C@@H](N(C)C)C(=O)[C@H]2[C@@]1(C)CC[C@H]1C(=O)O[C@H](c3ccoc3)C[C@]21C`, for which, in assay [1], the Efficacy was 105%. Moreover, in assay [2], the Ki was determined as 90.9 nM. In assay [3], the concentration for a half-maximal effect (EC50) was found to be 343 nM.
Consider `COC(=O)[C@@H]1C[C@H](OC(=O)CNC(C)=O)C(=O)[C@H]2[C@@]1(C)CC[C@H]1C(=O)O[C@H](c3ccoc3)C[C@]21C`, for which the inhibitory constant (Ki) in assay [2] was above 10000 nM.
`COC(=O)[C@@H]1C[C@H](OC(=O)CN(C)C)C(=O)[C@H]2[C@@]1(C)CC[C@H]1C(=O)O[C@H](c3ccoc3)C[C@]21C` displayed a Ki in assay [2] above 10000 nM.
